{"data": "Measurements from different studies", "target": "Activin receptor type-1 (ACVR1, Homo sapiens, UniProt Q04771)", "Sequence (Q04771 1-509, as in one of the studies)": "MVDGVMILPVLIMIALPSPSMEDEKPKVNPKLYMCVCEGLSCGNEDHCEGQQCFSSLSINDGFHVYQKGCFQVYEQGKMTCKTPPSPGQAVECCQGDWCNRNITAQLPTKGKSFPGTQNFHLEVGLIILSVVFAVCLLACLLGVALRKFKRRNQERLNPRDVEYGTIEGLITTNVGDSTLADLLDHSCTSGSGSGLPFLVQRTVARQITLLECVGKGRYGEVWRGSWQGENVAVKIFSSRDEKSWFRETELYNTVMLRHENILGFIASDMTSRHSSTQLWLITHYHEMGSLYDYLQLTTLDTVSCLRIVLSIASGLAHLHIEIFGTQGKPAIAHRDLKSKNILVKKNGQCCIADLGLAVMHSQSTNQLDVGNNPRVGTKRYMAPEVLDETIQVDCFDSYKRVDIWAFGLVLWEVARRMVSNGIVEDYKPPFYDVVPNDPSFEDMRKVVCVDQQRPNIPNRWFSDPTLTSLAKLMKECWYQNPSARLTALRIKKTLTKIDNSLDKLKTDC", "note": "Lines come from different studies, so protocols differ."}
{"Structure (SMILES)": "COc1cc2c(N3CCN(C(=O)Nc4ccc(OC(C)C)cc4)CC3)ncnc2cc1OCCCN1CCCCC1", "assay": "cell-free assay", "setting": "0.5 µM", "measurement": "remaining signal", "result": "145%"}
{"Structure (SMILES)": "Cn1c2c(c3ccc(Cl)c(Cl)c31)C(C#N)C1(CCCC1)NC2=O (stereo not drawn)", "assay": "thermal stability, DSF", "setting": "10 µM", "measurement": "ΔTm", "result": "-0.2 °C"}
{"Structure (SMILES)": "O=C1Nc2ccc(Cl)cc2C1=Cc1cc(Cl)c(O)c(Cl)c1", "assay": "cell-free assay", "setting": "0.5 µM", "measurement": "remaining signal", "result": "130%"}
{"Structure (SMILES)": "Cn1c2c(c3ccc(Cl)c(Cl)c31)C(C#N)C1(CCNCC1)NC2=O (racemic)", "assay": "thermal stability, DSF", "setting": "10 µM", "measurement": "ΔTm", "result": "-0.1 °C"}
{"Structure (SMILES)": "Clc1ccc(Nc2nnc(Cc3ccncc3)c3ccccc23)cc1", "assay": "cell-free assay", "setting": "0.5 µM", "measurement": "remaining signal", "result": "96.1%"}
{"Structure (SMILES)": "Cn1c2c(Cl)c(Cl)ccc2c2cc(N)[nH]c(=O)c21", "assay": "thermal stability, DSF", "setting": "10 µM", "measurement": "ΔTm", "result": "3.2 °C"}
{"Structure (SMILES)": "CC(C)(O)[C@H]1CC[C@H](Nc2ccc3ncc(-c4cccc(C(F)(F)F)c4)n3n2)CC1", "assay": "enzyme activity, inhibitor", "setting": "1 µM", "measurement": "remaining activity", "result": "28.2%"}
{"Structure (SMILES)": "Cc1ccc(NC(=O)c2ccc(C)c(C(F)(F)F)c2)cc1C#Cc1nn(C2CCC(O)CC2)c2ncnc(N)c12 (stereo not drawn)", "assay": "cell-free assay", "setting": "10 µM", "measurement": "remaining signal", "result": "77%"}
{"Structure (SMILES)": "CCC1(CC)NC(=O)c2c(c3ccc(Cl)c(Cl)c3n2C)C1C#N (stereo not drawn)", "assay": "thermal stability, DSF", "setting": "10 µM", "measurement": "ΔTm", "result": "0.2 °C"}
{"Structure (SMILES)": "CN1CCN(c2cnc3c(C4CCN(C(=O)c5ccc(OC(F)(F)F)cc5N)CC4)ncnc3c2)CC1", "assay": "cell-free assay, competition with immobilised ligand", "setting": "1 µM", "measurement": "remaining binding", "result": "100%"}
{"Structure (SMILES)": "CC(C)(C)c1nc(-c2cccc(NS(=O)(=O)c3c(F)cccc3F)c2F)c(-c2ccnc(N)n2)s1", "assay": "enzyme activity, inhibitor, radiometric", "setting": "1 µM", "measurement": "remaining activity", "result": "47%"}
{"Structure (SMILES)": "Cn1cc(Cl)c2c(Oc3c(F)cc(Nc4cc(Cl)nc(N)n4)cc3F)ccnc21", "assay": "cell-free assay, competition with immobilised ligand", "setting": "0.1 µM", "measurement": "remaining binding", "result": "85%"}
{"Structure (SMILES)": "C#Cc1cccc(Nc2ncnc3cc(OCCOC)c(OCCOC)cc23)c1", "assay": "cell-free assay", "setting": "0.5 µM", "measurement": "remaining signal", "result": "101%"}
{"Structure (SMILES)": "CC(C)CC(=O)N1CCc2nc(-c3ccc(Br)cc3)nc(N(C)Cc3ccccc3)c2C1", "assay": "cell-free assay, competition with immobilised ligand", "setting": "0.1 µM", "measurement": "remaining binding", "result": "100%"}
{"Structure (SMILES)": "O=C(Nc1cnn(-c2csc(C(=O)NC3COC3)c2)c1)Nc1c(F)cccc1Cl", "assay": "enzyme activity, inhibitor", "setting": "5 µM", "measurement": "remaining activity", "result": "95.7%"}
{"Structure (SMILES)": "CC(=O)C1=C(C)N(c2cccc(C(F)(F)F)c2)C(=O)N[C@@H]1c1ccc(C#N)nc1", "assay": "cell-free assay, competition with immobilised ligand", "setting": "1 µM", "measurement": "remaining binding", "result": "74.5%"}
{"Structure (SMILES)": "Cc1cnc(NC2CCOCC2)nc1-n1cnc(C(=O)NC(CN)c2cc(F)cc(Cl)c2)c1 (stereo not drawn)", "assay": "enzyme activity, inhibitor, radiometric", "setting": "1 µM", "measurement": "remaining activity", "result": "96%"}
{"Structure (SMILES)": "O=C(NS(=O)(=O)c1ccc(NCC2CCOCC2)c([N+](=O)[O-])c1)c1ccc(N2CCN(Cc3ccc(C(F)(F)F)cc3-c3ccc(Cl)cc3)CC2)cc1Oc1cnc2[nH]ccc2c1", "assay": "cell-free assay, competition with immobilised ligand", "setting": "1 µM", "measurement": "remaining binding", "result": "89%"}
{"Structure (SMILES)": "Cn1c2c(c3ccc(Cl)c(Cl)c31)C(C#N)C(C)(C)NC2=O (stereo not drawn)", "assay": "thermal stability, DSF", "setting": "10 µM", "measurement": "ΔTm", "result": "1.1 °C"}
{"Structure (SMILES)": "O=C(O)[C@H]1[C@H](Cn2nnc3ccccc3c2=O)CC[C@@H]1C(=O)c1ccc(OCCC2CCOCC2)cc1", "assay": "cell-free assay, competition with immobilised ligand", "setting": "1 µM", "measurement": "remaining binding", "result": "100%"}
{"Structure (SMILES)": "Cc1cc(NC(=O)c2cccc3cc(-c4cccc5[nH]nc(N)c45)ccc23)ccc1F", "assay": "enzyme activity, inhibitor", "setting": "0.1 µM", "measurement": "activity vs control", "result": "105%"}
